Experiments:
[1] = tested on: KIRC-1 cells; assay: Preanaphase spindle monopolarity, KIRC-1 cells; assay type: cell-based, human
Outline: (§1)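 TP53–/– RPE-1 and KIRC-1 cells were grown in DMEM with 10% FBS, penicillin and streptomycin; KIRC-1 medium also contained 10 μM STLC. Cells on coverslips were treated overnight with increasing test-compound concentrations or DMSO. They were then methanol-fixed and stained for KIF15, tubulin and DNA. Preanaphase spindles were scored monopolar or bipolar, in triplicate with n = 100 per replicate (± SEM).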

[2] = tested on: TP53–/– RPE-1 cells; assay: Preanaphase spindle morphology, RPE-1 cells; assay type: cell-based, human; settings: increasing concentrations
Outline: as §1

[3] = tested on: HeLa-derived KIRC-2 cells; assay: Preanaphase spindle monopolarity, HeLa-derived KIRC-2 cells; assay type: cell-based; settings: same concentrations as in KIRC-1 cells
[4] = tested on: HeLa cells; assay: Preanaphase spindle monopolarity, parental HeLa cells; assay type: cell-based
[5] = target: T1, HSET (Homo sapiens, UniProt Q9BW19); assay: Microtubule gliding assay, HSET; assay type: biochemical; settings: 24 µM Munesib-1 or 100 µM Fift-IN
T1 sequence (Q9BW19 1-673): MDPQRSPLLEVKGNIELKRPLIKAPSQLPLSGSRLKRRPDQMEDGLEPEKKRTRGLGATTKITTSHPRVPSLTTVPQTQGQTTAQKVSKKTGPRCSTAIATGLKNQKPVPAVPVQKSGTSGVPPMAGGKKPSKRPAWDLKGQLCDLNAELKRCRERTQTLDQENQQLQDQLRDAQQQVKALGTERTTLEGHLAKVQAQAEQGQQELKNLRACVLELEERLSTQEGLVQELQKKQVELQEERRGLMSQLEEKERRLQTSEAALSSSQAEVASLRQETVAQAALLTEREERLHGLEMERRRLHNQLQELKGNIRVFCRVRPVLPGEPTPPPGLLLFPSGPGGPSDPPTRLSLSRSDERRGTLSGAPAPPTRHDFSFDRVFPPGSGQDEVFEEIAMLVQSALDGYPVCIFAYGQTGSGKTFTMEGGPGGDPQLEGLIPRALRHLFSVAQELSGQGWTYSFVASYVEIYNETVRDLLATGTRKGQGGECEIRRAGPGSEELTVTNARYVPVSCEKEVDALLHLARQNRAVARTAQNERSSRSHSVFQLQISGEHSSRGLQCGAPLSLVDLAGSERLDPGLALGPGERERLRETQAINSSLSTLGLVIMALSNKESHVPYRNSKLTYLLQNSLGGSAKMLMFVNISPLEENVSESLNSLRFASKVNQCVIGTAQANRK
Outline: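 Gliding assays with other motors used His6-Eg5, His6-EGFP-HSET or K560 (truncated kinesin-1), with test compound at 24 µM or 100 µM. Frames were captured every 5 s for 1 min at 100×. Velocity was the distance travelled in 1 min, from ≥15 microtubules at each of three locations (n ≥ 50 per slide).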

[6] = target: T2, KIF15-N700 (Homo sapiens, UniProt Q9NS87); assay: Microtubule binding to coverslip via KIF15 in gliding assay; settings: 1 min postdrug addition; 24 µM Munesib-1 or 100 µM Fift-IN
T2 sequence (Q9NS87 1-700 limits assumed): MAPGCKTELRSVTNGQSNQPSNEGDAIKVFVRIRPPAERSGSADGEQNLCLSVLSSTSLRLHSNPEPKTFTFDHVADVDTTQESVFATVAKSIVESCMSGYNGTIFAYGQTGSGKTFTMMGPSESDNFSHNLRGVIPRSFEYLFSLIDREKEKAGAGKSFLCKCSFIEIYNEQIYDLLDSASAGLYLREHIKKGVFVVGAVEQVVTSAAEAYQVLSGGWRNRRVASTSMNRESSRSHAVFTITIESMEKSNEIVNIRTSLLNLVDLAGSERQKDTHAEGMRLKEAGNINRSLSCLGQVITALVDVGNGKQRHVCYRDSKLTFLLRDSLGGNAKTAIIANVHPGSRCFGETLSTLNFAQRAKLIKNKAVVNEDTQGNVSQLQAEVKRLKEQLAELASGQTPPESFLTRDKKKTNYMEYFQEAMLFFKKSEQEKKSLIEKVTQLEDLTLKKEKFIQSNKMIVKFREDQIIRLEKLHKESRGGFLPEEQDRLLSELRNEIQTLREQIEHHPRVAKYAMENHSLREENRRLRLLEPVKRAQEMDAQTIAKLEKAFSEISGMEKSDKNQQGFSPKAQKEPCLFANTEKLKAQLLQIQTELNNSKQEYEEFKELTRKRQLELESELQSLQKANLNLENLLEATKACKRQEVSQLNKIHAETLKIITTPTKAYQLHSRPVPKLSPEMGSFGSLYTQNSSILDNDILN
Outline: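 During KIF15-N700 gliding assays, microtubules bound to the coverslip were counted immediately before adding drug and after 1 min of incubation. Test compound was 24 µM or 100 µM; DMSO served as control. Results are expressed as the percentage of microtubules remaining bound.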

[7] = tested on: KIF15 on spindle microtubules in RPE-1 cells; assay: KIF15 on metaphase spindles; assay type: cell-based, human; settings: Fift-IN 25 µM, Munesib-1 50 µM
Outline: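 RPE-1 cells on glass coverslips were treated overnight with test compound (25 or 50 µM) or DMSO in normal medium. Cells were fixed in 100% methanol at –20°C for 10 min. Staining used rabbit anti-KIF15 (1:2000, 1 h), FITC anti-α-tubulin (1:500, 30 min) and Hoechst 33342. Max-intensity z-projections were imaged.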

[8] = target: T3, KIF15-N420 (Homo sapiens, UniProt Q9NS87); assay: Microtubule-dependent steady-state ATPase assay; assay type: biochemical; settings: 2 mM ATP; for kcat, microtubule-dependent ATPase: fit ± 95% CI
T3 sequence (Q9NS87 1-420 limits assumed): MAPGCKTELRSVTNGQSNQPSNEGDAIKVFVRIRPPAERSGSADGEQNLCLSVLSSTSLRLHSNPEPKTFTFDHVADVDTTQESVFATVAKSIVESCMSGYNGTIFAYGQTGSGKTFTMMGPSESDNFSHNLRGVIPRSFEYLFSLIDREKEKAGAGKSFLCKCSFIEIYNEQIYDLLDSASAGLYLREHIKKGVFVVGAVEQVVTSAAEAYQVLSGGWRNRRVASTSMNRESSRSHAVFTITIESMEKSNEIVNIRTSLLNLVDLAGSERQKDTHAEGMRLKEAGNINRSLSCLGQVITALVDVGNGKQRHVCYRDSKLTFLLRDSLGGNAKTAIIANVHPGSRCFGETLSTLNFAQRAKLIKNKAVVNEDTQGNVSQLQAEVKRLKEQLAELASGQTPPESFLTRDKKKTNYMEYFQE
Outline: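 Microtubule-dependent KIF15-N420 ATPase used an NADH-coupled read-out (A340, 25°C), with rates normalised to active motor concentration. ATP was held at 2 mM and microtubules varied over eight concentrations from 0 to 8 μM. Test compound was at 3, 5, 20 or 30 μM, with a DMSO control. Michaelis-Menten fits were weighted by 1/SEM, n = 6–9 per microtubule concentration. kcat and Km are given as fit ± 95% CI.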

COC(=O)c1ccc2c(c1)N(C)S(=O)(=O)c1cnc(SC)nc1-2 [Munesib-1, Methyl 6-methyl-2-(methylthio)-6H-benzo[c]pyrimido[4,5-e][1,2]thiazine-8-carboxylate 5,5-dioxide]
effect on monopolar spindles compared with Fift-IN ([1]; 75 μM): comparatively modest
monopolar spindles ([1]; 75 μM): less than 70%
monopolarity index relative to cells treated with DMSO ([1]; increasing concentrations): concentration-dependent increase
effect on spindle morphology [2]: little effect on spindle morphology
effect on monopolarity index [3]: failed to substantially increase the monopolarity index
effect on spindle assembly in parental line [4]: little effect on the parental HeLa line
inhibition of microtubule gliding, HSET [5]: neither substantially inhibited
microtubules remaining bound to the coverslip via KIF15 [6]: little effect on binding
amount of KIF15 on metaphase spindle [7]: little effect
kcat, microtubule-dependent ATPase ([8]; 3 μM compound): 8.5 ± 1 s^–1
kcat, microtubule-dependent ATPase ([8]; 5 μM compound): 8.2 ± 3 s^–1
kcat, microtubule-dependent ATPase ([8]; 30 μM compound): 11.6 ± 6 s^–1
mode of inhibition with respect to microtubules [8]: less conclusive

Source: article PMC9727797 (Molecular Biology of the Cell, 2022)
